Consider one compound from ChEMBL document CHEMBL4609999, “Novel alkoxyamide-based histone deacetylase inhibitors reverse cisplatin resistance in chemoresistant cancer cells” (Bioorg Med Chem, 2020).

Active and inactive are the calls of the source. No cut-off for these calls is given here.

Test [1] has as its target Histone deacetylase. As to the kind of experiment: Inhibition of HDAC in human Cal27 cells. Particulars: cal-27. Format: cell-based.
Test [2] has as its target T1, Class 1 histone deacetylase (Homo sapiens) (UniProt Q13547+O15379+Q92769+Q9BY41). As to the kind of experiment: Inhibition of class 1 histone deacetylase in human Cal27CisR cells assessed as increase in H3 histone acetylation at 5 uM incubated for 24 hrs by immunoblot analysis. The class given is cell-based. In short, it runs like this: (§1)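 Cal27 and Cal27CisR cells incubated 24 h with vehicle or with inhibitor at 1.5, 3 or 5 µM. Western blot for α-tubulin, acetyl-α-tubulin and acetyl-histone H3.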
(In general: Immunoblotting shows a protein as a band on a membrane.)

In test [3] the target is T2, Protein deacetylase HDAC6 (Homo sapiens) (UniProt Q9UBN7).
T2 sequence (whole entry): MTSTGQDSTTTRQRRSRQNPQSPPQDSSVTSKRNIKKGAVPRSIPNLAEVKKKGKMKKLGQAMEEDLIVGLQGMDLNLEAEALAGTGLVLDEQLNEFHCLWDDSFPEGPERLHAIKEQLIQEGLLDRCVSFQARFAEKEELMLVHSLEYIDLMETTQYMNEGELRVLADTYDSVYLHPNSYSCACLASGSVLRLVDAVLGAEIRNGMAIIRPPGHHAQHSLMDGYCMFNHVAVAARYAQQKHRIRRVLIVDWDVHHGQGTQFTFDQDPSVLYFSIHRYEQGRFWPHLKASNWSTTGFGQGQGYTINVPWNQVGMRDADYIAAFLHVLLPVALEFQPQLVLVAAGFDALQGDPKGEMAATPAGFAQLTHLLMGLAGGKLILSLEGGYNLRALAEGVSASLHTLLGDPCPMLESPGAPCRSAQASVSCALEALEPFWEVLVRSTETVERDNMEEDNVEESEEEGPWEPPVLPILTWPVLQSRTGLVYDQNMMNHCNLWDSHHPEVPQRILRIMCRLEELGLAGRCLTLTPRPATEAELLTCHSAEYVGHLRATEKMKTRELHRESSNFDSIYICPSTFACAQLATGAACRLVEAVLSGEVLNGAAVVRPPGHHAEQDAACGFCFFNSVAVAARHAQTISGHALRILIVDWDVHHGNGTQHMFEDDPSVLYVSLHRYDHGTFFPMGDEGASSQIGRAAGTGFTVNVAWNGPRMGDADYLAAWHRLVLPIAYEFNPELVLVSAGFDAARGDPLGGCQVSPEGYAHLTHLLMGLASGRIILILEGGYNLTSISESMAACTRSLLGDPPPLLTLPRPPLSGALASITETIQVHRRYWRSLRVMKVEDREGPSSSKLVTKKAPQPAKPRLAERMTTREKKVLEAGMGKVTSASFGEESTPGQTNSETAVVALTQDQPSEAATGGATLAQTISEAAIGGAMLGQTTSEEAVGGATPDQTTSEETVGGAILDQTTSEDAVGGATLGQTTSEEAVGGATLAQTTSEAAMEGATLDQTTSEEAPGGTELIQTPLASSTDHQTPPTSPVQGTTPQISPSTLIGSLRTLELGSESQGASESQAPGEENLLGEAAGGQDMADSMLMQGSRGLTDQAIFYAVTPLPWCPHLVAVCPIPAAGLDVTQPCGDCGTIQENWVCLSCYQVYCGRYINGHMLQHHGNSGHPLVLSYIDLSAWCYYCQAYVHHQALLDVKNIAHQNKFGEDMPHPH
As to the kind of experiment: Inhibition of HDAC6 in human CAL27 cells assessed as increase in acetylated alpha-tubulin at 5 uM incubated for 24 hrs by immunoblot analysis. The class given is cell-based. Particulars: CAL-27. In short, it runs like this:
as §1

The test system of another test is A2780. As to the kind of experiment: Cytotoxicity against human A2780 cells assessed as reduction in cell viability by MTT assay. Format: functional, cell-based. For orientation: Tetrazolium dyes change colour on reduction, which living cells bring about.
The species named for test [4] is Homo sapiens. Description: Induction of apoptosis in human Cal27CisR cells assessed as increase in caspase 3/7 activation at 8 uM incubated for 24 hrs by Hoechst 33342 staining based fluorescence assay. The class given is functional, cell-based.
For test [5], the system named is CAL-27. As to the kind of experiment: Potentiation of cisplatin-induced apoptosis in human CAL27 cells assessed as increase in caspase 3/7 activation at 2.8 uM incubated for 24 hrs followed by cisplatin addition by Hoechst 33342 staining based fluorescence assay. Format: functional, cell-based. In short, it runs like this:
(§2)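 Cal27 cells pretreated with HDACi at 0.4, 0.8 or 2.8 µM, then 24 h more with 3 µM cisplatin. Cal27CisR cells pretreated at 0.8 or 8 µM, then 24 h with 25 µM cisplatin. 100 µM cisplatin as positive control. Active caspase 3/7 imaged by green fluorescence, nuclei counterstained with Hoechst 33342 (blue).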

A short description of test [6]: Potentiation of cisplatin-induced cytotoxicity against human Cal27CisR cells assessed as shift factor by measuring ratio of cisplatin IC50 to cisplatin IC50 in presence of compound at 6 uM incubated for 72 hrs followed by cisplatin addition and measured after 72 hrs by MTT assay. Format: functional. In short, it runs like this: (§3)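 MTT shift assay. Cal27 cells received HDACi at 0.2, 0.4 or 1.4 µM; Cal27CisR cells received 0.8 or 6 µM. Cells were incubated 72 h with a cisplatin range. Shift factor = cisplatin IC50 alone / cisplatin IC50 with HDACi, significance by t-test (p<0.05). Pooled mean of ≥3 experiments, each in triplicate.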

Test [7] has as its target Histone deacetylase. Description: Inhibition of HDAC in human A2780 cells. Format: cell-based.
Test [8] relates to CAL-27. As to the kind of experiment: Induction of apoptosis in human CAL27 cells assessed as increase in caspase 3/7 activation at 2.8 uM incubated for 24 hrs by Hoechst 33342 staining based fluorescence assay. The class given is functional, cell-based.
Another test deals with T3, Histone deacetylase 8 (Homo sapiens, UniProt Q9BY41).
T3 sequence (Q9BY41 whole entry): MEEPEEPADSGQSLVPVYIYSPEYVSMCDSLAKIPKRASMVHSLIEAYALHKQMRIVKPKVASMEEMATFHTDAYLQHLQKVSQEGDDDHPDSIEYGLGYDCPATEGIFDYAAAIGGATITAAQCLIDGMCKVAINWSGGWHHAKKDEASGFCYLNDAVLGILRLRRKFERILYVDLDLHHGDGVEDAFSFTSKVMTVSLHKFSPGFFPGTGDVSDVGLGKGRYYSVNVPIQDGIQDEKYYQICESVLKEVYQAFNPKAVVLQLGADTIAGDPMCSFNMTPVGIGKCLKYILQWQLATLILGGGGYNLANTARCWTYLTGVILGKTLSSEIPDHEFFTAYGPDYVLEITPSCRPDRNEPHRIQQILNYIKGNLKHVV
Description: Inhibition of recombinant human HDAC8.

The target in the next test is Histone deacetylase 4 (Homo sapiens, UniProt P56524). Description: Inhibition of recombinant human HDAC4.
Test [9] deals with CAL-27. As to the kind of experiment: Cytotoxicity against human CAL27 cells assessed as reduction in cell viability by MTT assay. Format: functional, cell-based.
Test [10] addresses T1, Class 1 histone deacetylase (Homo sapiens). As to the kind of experiment: Inhibition of class 1 histone deacetylase in human CAL27 cells assessed as increase in H3 histone acetylation at 5 uM incubated for 24 hrs by immunoblot analysis. The class given is cell-based. Particulars: CAL-27. In short, it runs like this: as §1
Test [11] concerns CAL-27. As to the kind of experiment: Potentiation of cisplatin-induced cytotoxicity against human CAL27 cells assessed as shift factor by measuring ratio of cisplatin IC50 to cisplatin IC50 in presence of compound at 1.4 uM incubated for 72 hrs followed by cisplatin addition and measured after 72 hrs by MTT assay. Format: functional. In outline: as §3
Test [12] addresses T2, Protein deacetylase HDAC6 (Homo sapiens). Description: Inhibition of HDAC6 in human Cal27CisR cells assessed as increase in acetylated alpha-tubulin at 5 uM incubated for 24 hrs by immunoblot analysis. Format: cell-based. In outline:
as §1

In another test the target is Histone deacetylase 2 (Homo sapiens, UniProt Q92769). Description: Inhibition of recombinant human HDAC2.
Test [13] concerns the target T4, Protein deacetylase HDAC6 (Homo sapiens, UniProt Q9UBN7).
T4 sequence (Q9UBN7 whole entry): T2 sequence (whole entry)
As to the kind of experiment: Inhibition of recombinant human HDAC6.

The species named for test [14] is Homo sapiens. As to the kind of experiment: Potentiation of cisplatin-induced apoptosis in human Cal27CisR cells assessed as increase in caspase 3/7 activation at 8 uM incubated for 24 hrs followed by cisplatin addition by Hoechst 33342 staining based fluorescence assay. The class given is functional, cell-based. In outline:
as §2

Chain of Histone deacetylase 4 (P56524 whole entry): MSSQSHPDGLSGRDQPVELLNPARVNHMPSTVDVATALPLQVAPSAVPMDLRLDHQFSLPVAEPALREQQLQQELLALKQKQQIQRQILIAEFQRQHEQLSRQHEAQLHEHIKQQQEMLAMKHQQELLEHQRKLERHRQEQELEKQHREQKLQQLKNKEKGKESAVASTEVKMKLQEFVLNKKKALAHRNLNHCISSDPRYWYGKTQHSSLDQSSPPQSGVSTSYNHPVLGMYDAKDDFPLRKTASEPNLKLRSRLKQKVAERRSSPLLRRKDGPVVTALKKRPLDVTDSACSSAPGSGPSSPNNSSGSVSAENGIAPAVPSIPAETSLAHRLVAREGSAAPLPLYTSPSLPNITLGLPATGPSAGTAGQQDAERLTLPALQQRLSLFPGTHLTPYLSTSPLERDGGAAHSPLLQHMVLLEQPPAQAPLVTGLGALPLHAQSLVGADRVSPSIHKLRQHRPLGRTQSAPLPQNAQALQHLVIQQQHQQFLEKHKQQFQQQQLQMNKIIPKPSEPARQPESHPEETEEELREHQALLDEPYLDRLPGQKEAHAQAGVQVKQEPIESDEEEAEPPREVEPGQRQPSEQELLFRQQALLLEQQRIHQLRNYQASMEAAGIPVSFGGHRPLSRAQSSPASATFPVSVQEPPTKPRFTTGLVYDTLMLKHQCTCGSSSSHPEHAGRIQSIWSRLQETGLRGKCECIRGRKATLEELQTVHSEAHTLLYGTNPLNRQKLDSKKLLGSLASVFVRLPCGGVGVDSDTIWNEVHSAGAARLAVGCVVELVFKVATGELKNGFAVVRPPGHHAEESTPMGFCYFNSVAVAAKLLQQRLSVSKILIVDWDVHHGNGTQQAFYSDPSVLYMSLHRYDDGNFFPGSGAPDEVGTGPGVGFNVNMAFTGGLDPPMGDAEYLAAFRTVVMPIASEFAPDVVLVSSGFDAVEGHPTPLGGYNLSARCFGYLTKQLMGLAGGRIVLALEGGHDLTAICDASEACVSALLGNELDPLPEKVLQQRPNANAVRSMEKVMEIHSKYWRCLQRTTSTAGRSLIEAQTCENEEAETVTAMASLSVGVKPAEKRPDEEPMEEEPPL
Chain of Histone deacetylase 2 (Q92769 whole entry): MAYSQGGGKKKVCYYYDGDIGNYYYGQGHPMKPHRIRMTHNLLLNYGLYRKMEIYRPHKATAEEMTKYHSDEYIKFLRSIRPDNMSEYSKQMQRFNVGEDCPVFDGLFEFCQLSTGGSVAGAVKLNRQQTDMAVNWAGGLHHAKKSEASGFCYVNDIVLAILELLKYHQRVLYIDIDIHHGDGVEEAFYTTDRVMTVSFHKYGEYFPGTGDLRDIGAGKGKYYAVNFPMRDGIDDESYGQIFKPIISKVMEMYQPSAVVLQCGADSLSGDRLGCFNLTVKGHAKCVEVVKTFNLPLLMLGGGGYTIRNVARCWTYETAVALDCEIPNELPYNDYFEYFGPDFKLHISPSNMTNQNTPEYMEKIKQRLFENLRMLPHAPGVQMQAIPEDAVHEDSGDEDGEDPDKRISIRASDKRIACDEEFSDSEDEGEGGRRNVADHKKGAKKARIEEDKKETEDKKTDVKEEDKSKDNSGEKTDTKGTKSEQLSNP

One may read the IC50 as the concentration needed to halve the response being measured. The term Ki denotes a dissociation constant, usually derived from enzyme kinetics or from competition with a known ligand. As to `COc1cc(C(=O)NOCCCCCC(=O)NO)cc(OC)c1OC`, the half-maximal inhibitory concentration (IC50) against Histone deacetylase [1] was 1.48 µM; with A2780, 13.8 µM; against Histone deacetylase [7] it was 1.18 µM; in the test with CAL-27 [9], 3.07 µM. Moreover, the inhibition entry in test [2], in [3], in test [10] and in test [12] was “Active” throughout. Besides, the outcome in the test filed under Homo sapiens [4], in the test on CAL-27 [5], in the test on CAL-27 [8] and in the test filed under Homo sapiens [14] was Active. In addition, the PF in [6] stood at 7.73; in the test with CAL-27 [11] it was 1.95. Moreover, the inhibitory constant (Ki) at Histone deacetylase 8 was determined as 6.4 µM; on Histone deacetylase 4 it was 93.1 µM; at Histone deacetylase 2 it was 0.09 µM; in test [13], 0.06 µM.
